Assay outcomes from PubChem BioAssay.
TRPC4 agonist = opens the mouse TRPC4 cation channel; Q9QUQ5; HEK293 TRPC4beta/mu-opioid, Fluo4 calcium fluorescence; active compounds read high; B-score at 10 µM; 310,000 compounds, 0.49% hits;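 active = B-score above 5 SD of library B-scores, and initial fluorescence ratio not above library mean plus 5 SD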;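 also: positive B-score marks a calcium rise read as TRPC4 activation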
Target sequence (Q9QUQ5 whole entry, looked up): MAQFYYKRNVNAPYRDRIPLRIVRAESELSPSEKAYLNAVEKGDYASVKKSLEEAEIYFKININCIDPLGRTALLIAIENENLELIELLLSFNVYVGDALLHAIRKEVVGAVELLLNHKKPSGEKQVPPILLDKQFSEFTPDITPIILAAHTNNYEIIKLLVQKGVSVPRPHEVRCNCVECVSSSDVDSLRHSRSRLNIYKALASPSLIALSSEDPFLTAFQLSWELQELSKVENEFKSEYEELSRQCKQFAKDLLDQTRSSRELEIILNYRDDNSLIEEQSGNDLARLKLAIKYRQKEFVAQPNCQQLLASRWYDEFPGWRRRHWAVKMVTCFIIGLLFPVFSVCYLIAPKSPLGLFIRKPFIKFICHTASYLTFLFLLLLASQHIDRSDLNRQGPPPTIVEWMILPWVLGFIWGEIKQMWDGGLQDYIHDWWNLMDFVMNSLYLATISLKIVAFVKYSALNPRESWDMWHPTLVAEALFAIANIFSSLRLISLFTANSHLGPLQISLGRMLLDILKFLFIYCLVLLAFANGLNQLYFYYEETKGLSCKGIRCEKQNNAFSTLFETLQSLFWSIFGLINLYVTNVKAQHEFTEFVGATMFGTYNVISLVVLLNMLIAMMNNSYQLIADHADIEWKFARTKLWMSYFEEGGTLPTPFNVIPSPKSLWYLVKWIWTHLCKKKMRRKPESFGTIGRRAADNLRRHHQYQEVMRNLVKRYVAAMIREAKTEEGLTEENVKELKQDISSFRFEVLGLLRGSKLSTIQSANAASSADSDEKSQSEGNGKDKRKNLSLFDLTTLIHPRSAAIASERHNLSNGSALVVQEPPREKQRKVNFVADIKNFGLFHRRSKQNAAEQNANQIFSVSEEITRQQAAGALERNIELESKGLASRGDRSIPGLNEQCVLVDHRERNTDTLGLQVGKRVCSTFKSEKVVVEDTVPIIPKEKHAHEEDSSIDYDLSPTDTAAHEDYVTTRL
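Test system: HEK293 cells stably co-expressing mouse TRPC4beta and mu-opioid receptor | Schedule: Fluo4 dye loading 45 min at room temperature, 110 s recording | Measured by: Kinetic Fluo4 calcium fluorescence, 5 s baseline at 1 Hz | Evaluation: B score of integrated ratio | Controls: Buffer (low) and maximal DAMGO (high)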
Pemphigus Ab inh = blocks pemphigus antibody binding to human desmoglein-3; P32926; DSG3-coupled beads, scFv-anti-DSG3-GFP binding, flow cytometry; active compounds read low; binding (percent of control), % at 10 µM; 310,000 compounds, 0.48% hits; AID 588358;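 active = binding more than 3 SD below its plate's average and above zero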;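 also: hits lower antibody fragment binding to DSG3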
TRPC4 block = inhibitors of mouse TRPC4 channel; HEK293 TRPC4beta/mu-opioid, DAMGO-evoked Fluo4 calcium flux; active compounds read low; Q9QUQ5; 300,000 compounds, 0.39% hits; B-score at 10 µM;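 active = B-score over 3 SD under the library average, no early fluorescence shift, positive overall ratio signal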
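System: stable TRPC4beta/mu-opioid receptor HEK293 cells; Dosing: single-point compound dosing; Measured by: Fluo4 Ca2+ flux fluorescence; Read-out basis: per-well B score of integrated baseline-normalized Fluo4 ratio.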
TRPC6 inhibitor = inhibitors of mouse TRPC6 channel; HEK293-TRPC6, membrane potential dye, ACh-evoked depolarization; active compounds read low; B-score at 10 µM; 310,000 compounds, 1.1% hits;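 active = B-score under library mean minus 3 SD, initial fluorescence not abnormally high, positive integrated signal ratio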;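 also: B-score derived from integrated fluorescence ratio over the kinetic read; more negative B-score means stronger inhibition of depolarization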
TRPC6 act = activators of mouse TRPC6 channel; HEK293-TRPC6 membrane potential dye fluorescence; active compounds read high; B-score at 10 µM; 310,000 compounds, 0.13% hits;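 active = B-score of the integrated fluorescence ratio above library mean plus 3 SD, and starting fluorescence ratio within library mean plus 5 SD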;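 also: higher score means more depolarization so channel activation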
TRPC4 PAM = allosteric potentiators of mouse TRPC4 channel; Q9QUQ5; HEK293 TRPC4beta/mu-opioid, DAMGO EC20, Fluo-4 Ca2+ flux; active compounds read high; B-score at 10 µM; 310,000 compounds, 0.42% hits; AID 2227;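 active = B-score of calcium response area above 5 SD of library B-scores, with initial fluorescence ratio within 5 SD of library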
TRPC4 spec 2 = second selectivity test of TRPC6 inhibitors: effect on mouse TRPC4. shares compounds with TRPC6 inhibitor. HEK293 TRPC4/MOR, membrane potential dye fluorescence; channel activated by saturating DAMGO dose. inhibition, % at 10 µM. 920 compounds, 42% hits;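 active = compounds whose fluorescence signal differed from control wells by over 3 SD, either direction, in both duplicate plates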
TRPC4 spec = mouse TRPC4 off-target activity of TRPC6 inhibitors; HEK293 TRPC4/mu-opioid, membrane potential fluorescence; shares compounds with TRPC6 inhibitor; activity change, negative = inhibition, % at 10 µM; 920 compounds, 61% hits;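 active = rise or fall in signal beyond 3 SD of buffer-only wells in both replicate plates, either sign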;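 also: integrated kinetic ratio of fluorescence range over baseline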
HEK293 MPD ctr 2-1 = second counter-screen for TRPC6 inhibitors: parental HEK293 cells; 920 compounds, 31% hits; shares compounds with TRPC6 inhibitor; parental HEK293 membrane potential dye fluorescence; maximal acetylcholine challenge after compound addition; signal change vs control, % at 10 µM;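 active = membrane potential signal moving either way by over 3 SD of the maximum-effect control, in both duplicate plates, meaning non-specific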
HEK293 MPD ctr-1 = checks TRPC6 inhibitor effects in parental HEK293 cells; shares compounds with TRPC6 inhibitor; parental HEK293 membrane potential dye fluorescence; membrane potential signal change, % at 10 µM; 920 compounds, 60% hits;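 active = membrane potential signal shifting up or down by more than 3 SD of buffer-only wells, on both duplicate plates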
HEK293 MPD ctr-2 = checks TRPC6 modulator effects in parental HEK293 cells; shares compounds with TRPC6 inhibitor; membrane potential dye fluorescence; membrane potential signal change, % at 10 µM; 2,400 compounds, 51% hits; AID 488924;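 active = membrane potential signal moves up or down beyond 5 SD from buffer-only wells, on both duplicate plates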
HEK293 MPD ctr 2-2 = second check of TRPC6 modulator effects in parental HEK293 cells; shares compounds with TRPC6 inhibitor; membrane potential dye fluorescence; after compound, maximal acetylcholine stimulation; inhibition, % at 10 µM; 2,400 compounds, 14% hits; AID 488926;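 active = membrane potential signal drops by more than 5 SD from the mean control signal, in both duplicate plates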
TRPC4/MOR mod = mouse TRPC4 off-target activity of TRPC6 modulators; shares compounds with TRPC6 inhibitor; HEK293 TRPC4/mu-opioid, membrane potential fluorescence; percent change from control (negative = decrease, positive = increase), % at 10 µM; 2,400 compounds, 69% hits;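 active = membrane potential signal moved up or down beyond 5 SD of buffer control wells, in both duplicate plates, actives on both sides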
TRPC4/MOR inh 2 = second selectivity test of TRPC6 modulators against mouse TRPC4; shares compounds with TRPC6 inhibitor; HEK293 TRPC4/mu-opioid, membrane potential dye fluorescence; stimulated with maximal-effect DAMGO; inhibition, % at 10 µM; 2,400 compounds, 55% hits; AID 488928;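 active = drop in membrane potential signal beyond 5 SD of the control wells in both duplicate plates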;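 also: TRPC4 counter screen for TRPC6 hits run under conditions tuned for TRPC6 not TRPC4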
TRPC6 block conf = mouse TRPC6 inhibitor confirmation | shares compounds with TRPC6 inhibitor | inhibition, % at 10 µM | AID 488960 | 3,300 compounds, 43% hits | HEK293-TRPC6, membrane potential dye, ACh-evoked depolarization;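 active = fluorescence ratio falls more than 5 SD below the full-stimulation control mean, in both duplicate runs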;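 also: integrated fluorescence ratio of peak minus minimum over baseline after agonist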
TRPC6 act conf = confirmation of mouse TRPC6 activators; activation, % at 10 µM; 2,800 compounds, 11% hits; HEK293-TRPC6 membrane potential dye fluorescence, FDSS; shares compounds with TRPC6 inhibitor;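 active = ratio signal rise beyond 5 SD above unstimulated control wells' mean, seen in both duplicate runs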
A number is an active result; i = inactive; nt = no result given; + = active, no number. Compounds with a hit are over-represented: about 2.5% of the library has one in this group of screens.

SMILES	TRPC4 agonist	Pemphigus Ab inh	TRPC4 block	TRPC6 inhibitor	TRPC6 act	TRPC4 PAM	HEK293 MPD ctr-2	HEK293 MPD ctr 2-2	TRPC4/MOR mod	TRPC4/MOR inh 2	TRPC6 block conf	TRPC6 act conf	others
O=C(CCNS(=O)(=O)c1ccc2nsnc2c1)N1CCN(c2ccncc2)CC1	nt	i	nt	nt	nt	nt	nt	nt	nt	nt	nt	nt
CCN1CCN(CCCOc2ccc(Cl)cc2Br)CC1	i	i	i	i	i	i	nt	nt	nt	nt	nt	nt
N=c1c(C(=O)NCc2ccco2)cc2c(=O)n3ccccc3nc2n1CCc1ccccc1	i	i	i	-5.8	i	i	-80%	i	-30%	52%	46%	i
Cc1ccc(-c2nnn(CC(=O)N(CCO)C(C(=O)NC3CCCC3)c3ccc(F)cc3)n2)o1 (configuration not stated)	i	i	i	i	i	i	nt	nt	nt	nt	nt	nt
CCn1cc(C(=O)OCc2ccccc2)c(=O)c2ccc(C)nc21	i	i	i	-6	i	i	-308%	i	-50%	48%	i	i
CC1=Nc2ccccc2/C1=C/c1sc(=N)n(-c2nccs2)c1O	i	i	i	i	36	i	714%	i	110%	i	i	192%
COc1cc(NC(=O)COc2ccccc2[N+](=O)[O-])ccc1NC(=O)c1cccs1	i	i	i	i	i	i	nt	nt	nt	nt	nt	nt
Cc1ccccc1Nc1c(-c2cccnc2)nc2ccccn12	i	i	i	-5.57	i	i	-132.5%	i	-14.5%	65.5%	i	i
Cc1nc2cc(NC(=O)N3CCCC3)ccc2n1C	i	i	i	i	i	i	nt	nt	nt	nt	nt	nt
Cc1onc(-c2c(Cl)cccc2Cl)c1NC(=O)N1CCSCC1	i	nt	i	i	12	i	i	i	i	i	i	i
CN(C)c1ccc(/C=C/C(=O)c2cccnc2)cc1	i	i	i	i	133	i	+	+	470%	160%	nt	864%
Cc1ccc(C)c2[nH]c(=O)c(CN(CCN3CCCC3)C(=O)Nc3cccc(Cl)c3)cc12	i	i	i	-6.8	i	i	i	67%	i	80%	60%	i
Cc1ccc(C(=O)NNC2=Nc3cccc4cccc2c34)cc1	i	i	i	-5.33	i	i	i	i	i	i	i	i
CCCCCNc1nc(N2CCCC2)c2c(c1C#N)CCN(C)C2	i	i	i	-6.62	i	i	nt	nt	nt	nt	71.0%	i	TRPC4 spec 2=41.0%;TRPC4 spec=-22.2%;HEK293 MPD ctr 2-1=i;HEK293 MPD ctr-1=-272.0%
O=C1c2cccc3cccc(c23)C(=O)N1CC1CCN(S(=O)(=O)c2ccccc2)CC1	nt	i	nt	nt	nt	nt	nt	nt	nt	nt	nt	nt
Cc1ccc(NC(=O)COC(=O)CC2SC(N3CCCC3)=NC2=O)cc1 (configuration not stated)	nt	i	nt	nt	nt	nt	nt	nt	nt	nt	nt	nt
N=c1c(C(=O)NCc2ccc(F)cc2)cc2c(=O)n3ccccc3nc2n1CC1CCCO1 (configuration not stated)	i	i	i	-6.7	i	i	i	i	-37.5%	53.5%	59.0%	i
Cc1ccc(-c2nnn(CC(=O)N(Cc3ccco3)C(C(=O)NC3CCCC3)c3cccs3)n2)o1 (configuration not stated)	i	i	i	i	i	i	nt	nt	nt	nt	nt	nt
Cc1cc(OCCN2CCC(Cc3ccccc3)CC2)ccc1[N+](=O)[O-]	i	i	i	-8.2	i	i	nt	nt	nt	nt	i	i	TRPC4 spec 2=54%;TRPC4 spec=i;HEK293 MPD ctr 2-1=i;HEK293 MPD ctr-1=i
O=C(O)c1ccc(Cl)c(S(=O)(=O)N(Cc2ccccc2)c2ccc(F)cc2)c1	i	i	i	i	17	i	140%	i	22%	i	i	144%
Cc1sc2cc3c(c(C(=O)c4ccccc4)[n+]2c1C)-c1cccc2cccc-3c12	i	nt	-6	-8.6	i	i	nt	nt	nt	nt	i	i	TRPC4 spec 2=i;TRPC4 spec=-28%;HEK293 MPD ctr 2-1=i;HEK293 MPD ctr-1=-502%
CC(=O)Nc1ccc(CN2CCN(C3CCCC3)C(CCO)C2)cc1 (configuration not stated)	i	i	i	-6.9	i	i	nt	nt	nt	nt	i	i	TRPC4 spec 2=i;TRPC4 spec=i;HEK293 MPD ctr 2-1=i;HEK293 MPD ctr-1=i
O=C(COC(=O)/C=C/c1cccc(F)c1)Nc1ccc(Cl)cn1	i	i	i	i	i	i	nt	nt	nt	nt	nt	nt
CCc1ccc(CNc2ccc3c(c2)ncn3C)cc1	i	nt	i	-6.3	i	i	i	i	-14%	61%	37%	i
Nc1cc2c3c(cccc3c1)C(=O)N(CCN1CCCC1)C2=O	i	i	i	i	i	i	nt	nt	nt	nt	nt	nt
CC(C)C(Sc1nc(-c2ccccc2)cc(-c2ccccc2)c1C#N)C(=O)O (configuration not stated)	i	i	i	i	13.3	i	355.0%	i	66.5%	i	i	126.0%
COc1ccc(CCNC(=O)c2cc3c(=O)n4ccccc4nc3n(C3CCCCC3)c2=N)cc1OC	i	i	i	i	i	i	nt	nt	nt	nt	nt	nt
O=C(CN1C(=O)NC2(CCCCCC2)C1=O)NCc1ccccc1	nt	i	nt	nt	nt	nt	nt	nt	nt	nt	nt	nt
O=C1CC(c2ccc(F)cc2)CC(O)=C1C=NCCN1CCNCC1 (configuration not stated)	i	i	i	i	i	i	nt	nt	nt	nt	nt	nt
